# Source: PubChem BioAssay
# Hits are enriched below; roughly 4.7% of the tested compounds scored in any of these assays.
# MC4R antag cAMP = human MC4R antagonism in cAMP assay; inhibition, % at 6.5 µM; 360,000 compounds, 0.48% hits; MC4R-expressing cells, MTII-stimulated cAMP, LANCE TR-FRET;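 active = inhibition above its plate's cutoff, the mean of tested wells on that plate plus 3 SD, cut at about 29% in these data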;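 also: 0% = Melanotan II alone and 100% = Melanotan II plus saturating MCL0020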
#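 System: U2OS-MC4R stable cell line; Technique: Eu-cAMP/anti-cAMP TR-FRET, emission 671 nm; Repeats: single well per compound; Also added: Melanotan II; Dosing: one concentration, 6.5 µM nominal; Schedule: 30-min compound, 1-h challenge, 1-h detection, room temperature.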
# MC4R barr agon = agonists of human melanocortin 4 receptor (MC4R) beta-arrestin; U2OS MC4R beta-arrestin complementation, luminescence; percent of melanotan II response, DMSO zero; P32245; activation, % at 8.9 µM; 360,000 compounds, 0.98% hits; AID 540308;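 active = activation above a per-plate cutoff, the mean activation of sample wells on that plate plus 3 SD, cut at about 8% in these data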
# FXN GAA850 act = frataxin GAA850 promoter activation. activation, % at 6 µM. 360,000 compounds, 0.56% hits. HEK293 lucGAA850 FXN promoter luciferase reporter, 24 h; percent of 10 µM SAHA response;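 active = activation above the average of all compounds screened plus 3 SD, cutoff fixed separately per campaign, cut at about 7.5% in these data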;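 also: 0% = DMSO wells and 100% = 10 µM SAHA wells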
# m5-HT2A agonist = activates the mouse 5-HT2A serotonin receptor; P35363; CHO-K1 mHTR2A beta-arrestin complementation, luminescence; percent of 30 µM serotonin response; activation, % at 7.6 µM; 360,000 compounds, 0.66% hits;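 active = activation above a run cutoff, the mean activation of all tested compounds plus 3 SD, cut at about 14% in these data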;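 also: 0% = plate median of compound wells and 100% = 30 µM serotonin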
# Target sequence (P35363 whole entry, looked up): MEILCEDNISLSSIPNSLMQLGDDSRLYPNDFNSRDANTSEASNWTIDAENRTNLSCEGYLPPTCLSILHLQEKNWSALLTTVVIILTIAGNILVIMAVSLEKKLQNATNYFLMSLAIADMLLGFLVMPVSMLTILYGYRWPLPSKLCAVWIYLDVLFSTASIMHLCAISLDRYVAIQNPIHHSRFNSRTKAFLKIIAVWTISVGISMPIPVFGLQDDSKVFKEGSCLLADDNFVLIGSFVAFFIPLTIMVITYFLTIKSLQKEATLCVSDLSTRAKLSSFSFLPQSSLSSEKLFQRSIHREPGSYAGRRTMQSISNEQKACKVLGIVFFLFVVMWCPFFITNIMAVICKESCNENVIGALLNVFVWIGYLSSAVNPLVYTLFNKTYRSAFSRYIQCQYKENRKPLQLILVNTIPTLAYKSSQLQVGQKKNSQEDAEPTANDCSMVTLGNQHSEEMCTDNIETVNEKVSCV
# AHR act = human AHR activation; activation, % at 5 µM; AID 2796; P35869; 320,000 compounds, 2.5% hits; AHR-responsive luciferase reporter cells, luminescence; in the data active = activation above about 47%;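 also: 0% = vehicle wells and 100% = reference agonist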
# GAA30 FXN cntr = counter-screen for GAA850 frataxin promoter activators: GAA30 promoter activation; shares compounds with FXN GAA850 act; HEK293 lucGAA30 FXN promoter luciferase, 24 h; DMSO = 0%, 5 µM ipriflavone = 100%; activation, % at 6 µM; 1,900 compounds, 66% hits; AID 588350;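 active = mean activation above the mean of solvent-only control wells plus 3 SD, cut at about 22% in these data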;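 also: counterscreen of GAA850 promoter hits where activity marks nonselective or luminescence artifacts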
# FXN GAA850 conf = confirmation of GAA850 frataxin (FXN) promoter activators. 1,900 compounds, 86% hits. HEK293 lucGAA850 FXN promoter luciferase reporter, 24 h; 100% = activation by SAHA. activation, % at 6 µM. shares compounds with FXN GAA850 act;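 active = mean activation above a set limit taken from the primary screen, cut at about 8% in these data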;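 also: 0% = DMSO wells and 100% = 10 µM SAHA wells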
# Active calls of the source: *; / = not tested or not shown.
SMILES,MC4R antag cAMP,MC4R barr agon,FXN GAA850 act,m5-HT2A agonist,AHR act,GAA30 FXN cntr,FXN GAA850 conf
Cc1cc(NC(=O)C(C)SCC(=O)Nc2cc(C(F)(F)F)ccc2N2CCCCC2)no1 (stereo not drawn),14,6,9.1*,-4,0,24*,16*
Cc1cccc2cc(/C=N/Nc3ccc(C(=O)O)cc3)c(Cl)nc12,21,-2,12*,1,6,128*,49*
Cn1c(CCN2CCCCC2)nc2cc([N+](=O)[O-])ccc21,-10,0,7.7*,0,-1,18,17*
COc1ccccc1NCC(=O)N/N=C/C=C/c1ccccc1,-15,-1,4,-2,12,/,/
COc1ccc(C2C=C(C34CC5CC(CC(C5)C3)C4)NC(=S)N2)cc1OC (stereo not drawn),1,-3,7.7*,6,-2,10,11*
Cc1ccc([C@@H]2C[C@H]3[C@@H](CN2S(=O)(=O)c2ccc(C)cc2)C(=O)C[C@@H](c2ccc(C)cc2)N3S(=O)(=O)c2ccc(Cl)cc2)cc1,10,2,-2,4,/,/,/
CCOC(=O)c1ccc(NC(=O)c2ccc[n+]([O-])c2)cc1,7,1,2,-4,1,/,/
CCCCC(=O)N/N=C/c1ccc(Sc2cccc3cccnc23)o1,-4,-3,15*,-4,22,25*,7.7*
C[C@@H]1CN([C@@H](C)CO)C(=O)CCCn2cc(nn2)CO[C@H]1CN(C)S(=O)(=O)c1ccccc1F,7,-1,0,2,/,/,/
O=C(Oc1c(CN2CCOCC2)cc(Cl)c2cccnc12)c1ccccc1Cl,10,-2,13*,-19,9,3,19*
S=C(Nc1ccccn1)c1ccccn1,1,-1,15*,-2,61*,104*,43*
Cc1cccc(/C(N)=N/OC(=O)c2ccc3c(c2)OCO3)c1,-4,0,7.9*,3,21,105*,39*
Cc1c(CCC(=O)NC2CC2)c(=O)oc2cc(O)ccc12,2,-1,15*,-2,-1,20,11*
O=[N+]([O-])c1ccccc1/C=C/C=N/Nc1nc(N2CCCCC2)nc(N2CCCCC2)n1,11,1,1,-4,2,/,/
CCOC(=O)COc1ccc2ccccc2c1/C=C/[N+](=O)[O-],12,-1,0,0,8,/,/
CC(NC(=O)C(Cc1ccccc1)=NO)c1ccccc1 (stereo not drawn),1,0,-1,-5,/,/,/
COC(=O)[C@]1(C)N[C@H](CN(C)C(=O)Nc2ccc(OC)cc2)[C@@H]2C(=O)N(Cc3ccccc3)C(=O)[C@@H]21,9,-1,8.3*,-2,-1,19,17*
CCCCCc1ccc(OCCCC[n+]2ccc(C)cc2)c(CCCCC)c1,12,7,0,-1,-1,/,/
S=C(NCCc1ccccc1)Nc1ccccn1,-7,0,8.0*,-4,8,98*,30*
O=C(NC1CCCC1)c1cc(-c2cccs2)on1,1,-2,18*,-3,1,159*,92*
CCOc1ccc(CCNC(=O)c2nnn(CC(=O)Nc3ccc(OC)c(OC)c3)c2N)cc1OCC,9,-2,-3,-1,5,/,/
COc1ccc(C(=O)Nc2nc(-c3cccs3)c(NC(C)=O)s2)cc1,-5,-1,0,5,20,/,/
CCN(C[C@H]1N[C@@](C)(C(=O)OC)[C@H]2C(=O)N(Cc3ccccc3)C(=O)[C@@H]12)C(=O)Nc1ccc(F)cc1,0,-2,15*,3,1,25*,6
CCCS/C(N)=N/N=C/c1cc(C)ccc1O,0,0,8.6*,1,8,102*,33*
COc1ccc(-c2[nH]c(-c3ccc(Cl)cc3)nc2SCC(=O)Nc2nccs2)cc1,-2,4,19*,-5,62*,9,8.9*
SMILES,MC4R antag cAMP,MC4R barr agon,FXN GAA850 act,m5-HT2A agonist,AHR act,GAA30 FXN cntr,FXN GAA850 conf
CC1(C(=O)Nc2nc3ccccc3s2)CC1(Br)Br (stereo not drawn),-12,-1,11*,0,/,103*,36*
c1ccc(CCNc2ccc3ncc(-c4cccc5ccccc45)n3n2)nc1,5,-1,1,-2,/,/,/
COc1ccccc1NC(=O)c1cnc(SCC(=O)NCC2CCCO2)n(C)c1=O (stereo not drawn),20,-3,9.5*,2,24,18,24*
O=C(/C=C\c1ccccc1OC(=O)c1ccccc1F)c1cc2ccccc2o1,-12,-1,10*,0,59*,94*,29*
Cc1ccccc1CCN(C(=O)c1csnn1)C(C(=O)NC1CCCC1)c1ccncc1 (stereo not drawn),1,-1,14*,1,2,19,7
CC[C@@]12C(=O)N(c3cccc(Br)c3)C(=O)N1[C@H](c1ccc(Br)cc1)[C@@H]1C(=O)N(C(C)(C)C)C(=O)[C@@H]12,11,0,11*,0,3,45*,17*
NNC(=O)c1cccc(COc2ccc3c(c2)CCC3)c1,-4,-3,9.2*,-3,-5,125*,42*
O=C(COC(=O)/C=C/c1cc(Br)ccc1F)NC1CC1,7,0,2,-2,-1,/,/
COCCn1c(SCC(=O)N2CC(C)OC(C)C2)nc2c([nH]c3ccccc32)c1=O (stereo not drawn),-5,-2,1,4,30,/,/
O=C(O)c1cccc(N/N=C/c2ccc(F)c(F)c2)c1,13,-1,4,-2,1,/,/
COc1ccc(N2CCN(Cc3nc(N)nc(Nc4ccc(C)c(Cl)c4)n3)CC2)cc1,5,2,-2,0,7,/,/
COCCNC(=S)N(CCc1c(C)[nH]c2ccccc12)Cc1ccco1,8,-3,1,-6,11,/,/
CC(=O)OC[C@@H]1CN(Cc2ccccc2)C[C@H](n2cnc3c(N4CCN(c5ccccc5)CC4)ncnc32)O1,7,0,-1,-1,/,/,/
CCCc1ccc(-c2cc(NC(=O)CSc3nnc(N)s3)n(-c3ccccc3)n2)cc1,24,-4,7,-3,1,/,/
COC(=O)c1ccc(CSc2ncnc3c2sc2nc(N4CCOCC4)c4c(c23)CCCC4)o1,-6,-1,13*,0,1,12,15*
CCC(=O)NC1=C(Cl)C(=O)C(NC(=O)CC)=C(Cl)C1=O,-21,1,0,12,/,/,/
Cc1ccc(NC(=O)c2ccc([N+](=O)[O-])o2)cc1C,-6,0,7.7*,-2,1,56*,35*
COc1ccc(-c2cc3cccc(OC)c3oc2=O)cc1,-4,-1,5,-1,8,/,/
O=C(C(Cc1ccccc1)NS(=O)(=O)c1cccc2cccnc12)N1CCc2ccccc21 (stereo not drawn),6,0,13*,-3,6,24*,9.1*
